Test results published in article PMC6839502 (Journal of Alzheimer's Disease, 2019).
“Also recorded” adds a separate entry of the source. Read-outs that look alike come from different tables or passages of the source.

Key:
[1] = type: in vivo, human; conditions: for t1/2: arithmetic mean±SD
Summary of the method: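 Healthy adults (18–55 y) or older subjects (60–85 y) received oral QD doses for 14 days, fasted on Day 1. Plasma was sampled pre-dose and at 0.5, 1, 2, 4, 8, 12, and 24 h, plus 1.5 h (B8271001) or 6 h (B8271004). Day 14 sampling extended to 120 h. Urine was also collected. Samples were analysed by validated HPLC-MS/MS; plasma LLOQ 0.500 or 5.00 ng/mL, urine LLOQ 0.050 ng/mL. Parameters were derived by non-compartmental analysis.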

pigmented C57BL/6J mice = conditions: long-term toxicology studies / 3 weeks of treatment in pigmented C57BL/6J mice; cited from earlier work
[2] = ECG QTcF change in SAD and MAD studies; type: in vivo, human
CYP3A4/5 = conditions: in vitro experiments; ref data on file; cited from earlier work
[3] = Safety and tolerability in study B8271007; type: in vivo, human; conditions: 100 mg QD
[4] = 275 mg QD, Day 1, healthy adults, geometric mean (% CV)
[5] = 275 mg QD, Day 7, healthy adults, geometric mean (% CV)
[6] = 275 mg QD, Day 14, healthy adults, geometric mean (% CV)
[7] = multiple doses, healthy adults (Part B)
[8] = single 3 mg fasted, healthy adults, geometric mean (% CV)
[9] = single 12 mg fasted, healthy adults, geometric mean (% CV)
[10] = single 40 mg fasted, healthy adults, geometric mean (% CV)
[11] = single 160 mg fasted, healthy adults, geometric mean (% CV)
[12] = single 200 mg fasted, healthy adults, geometric mean (% CV)
[13] = single 200 mg fed, healthy adults, geometric mean (% CV)
[14] = single 400 mg fasted, healthy adults, geometric mean (% CV)
[15] = single 540 mg fasted, healthy adults, geometric mean (% CV)

For `C[C@H]1C[C@H]2CSC(N)=N[C@@]2(c2nc(NC(=O)c3ccc(OC(F)F)cn3)cs2)CO1` [PF-06751979], the AUCtau [1, 4] was 13260 (18) ng.hr/mL, the Cmax [1, 4] was 983.0 (18) ng/mL and the Tmax ([1]; 275 mg QD, Day 1, healthy adults, median (range)) was 4.00 (2.00–4.00) h. The AUCtau [1, 5] was 31210 (14) ng.h/mL, the Cmax [1, 5] was 2000 (14) ng/mL and the Tmax ([1]; 275 mg QD, Day 7, healthy adults, median (range)) was 2.00 (2.00–4.00) h. For the same compound, the t1/2 ([1]; 275 mg QD, Day 14, healthy adults) was 37.79 ± 7.73 h, the AUCtau [1, 6] was 29470 (12) ng.hr/mL and the CL/F [1, 6] was 155.3 (13) mL/min. The Cmax [1, 6] was 1869 (14) ng/mL, the Cmin [1, 6] was 868.5 (15) ng/mL and the “Rac (observed accumulation ratio)” value [1, 6] was 2.27 (11). For the same compound, the Vz/F [1, 6] was 498.3 (27) L, the Tmax ([1]; 275 mg QD, Day 14, healthy adults, median (range)) was 4.00 (2.00–4.00) h and the “Mean of dose recovered unchanged in the urine” value ([1]; across the dose range studied, multiple doses) was 7–10%. The “Median Tmax” value ([1]; fasted state, single doses 3 mg to 540 mg and multiple doses up to 275 mg QD, healthy adults) was 3 to 4 h, the “Mean t1/2 across doses” value ([1]; healthy adults) was 29 to 39 h and the “Observed t1/2” value ([1]; healthy older subjects) was “approximately 40 h”. The “Plasma accumulation at Day 14” value ([1]; healthy older subjects) was 2.8 fold, the “Accumulation on Day 14” value [1, 7] was 2.1- to 2.5 fold and the “Steady state achieved by” value [1, 7] was at most 7 days. The t1/2 ([1]; single 3 mg fasted, healthy adults) was 29.30 ± 0.60 h, the AUCinf [1, 8] was 289.7 (8) ng.hr/mL and the CL/F [1, 8] was 172.3 (8) mL/min. For the same compound, the Cmax [1, 8] was 8.4 (14) ng/mL, the Vz/F [1, 8] was 436.8 (6) L and the Tmax ([1]; single 3 mg fasted, healthy adults, median (range)) was 4.03 (4.00–8.00) h. The t1/2 ([1]; single 12 mg fasted, healthy adults) was 32.94 ± 4.92 h, the AUCinf [1, 9] was 1142 (25) ng.hr/mL and the CL/F [1, 9] was 175.0 (25) mL/min. For the same compound, the Cmax [1, 9] was 27.4 (36) ng/mL, the Vz/F [1, 9] was 494.8 (20) L and the Tmax ([1]; single 12 mg fasted, healthy adults, median (range)) was 4.11 (2.0–12.00) h. The t1/2 ([1]; single 40 mg fasted, healthy adults) was 32.12 ± 3.64 h, the AUCinf [1, 10] was 3121 (25) ng.hr/mL and the CL/F [1, 10] was 213.4 (25) mL/min. For the same compound, the Cmax [1, 10] was 78.7 (30) ng/mL, the Vz/F [1, 10] was 591.4 (26) L and the Tmax ([1]; single 40 mg fasted, healthy adults, median (range)) was 4.08 (2.00–8.05) h. The t1/2 ([1]; single 160 mg fasted, healthy adults) was 39.33 ± 8.20 h, the AUCinf [1, 11] was 17050 (18) ng.hr/mL and the CL/F [1, 11] was 156.3 (18) mL/min. The Cmax [1, 11] was 530.8 (41) ng/mL, the Vz/F [1, 11] was 523.2 (25) L and the Tmax ([1]; single 160 mg fasted, healthy adults, median (range)) was 3.03 (1.87–4.08) h. For the same compound, the t1/2 ([1]; single 200 mg fasted, healthy adults) was 35.20 ± 8.97 h, the AUCinf [1, 12] was 22850 (17) ng.hr/mL and the CL/F [1, 12] was 145.8 (17) mL/min. The Cmax [1, 12] was 643.2 (19) ng/mL, the Vz/F [1, 12] was 433.7 (18) L and the Tmax ([1]; single 200 mg fasted, healthy adults, median (range)) was 4.00 (2.00–6.07) h. For the same compound, the “Food effect on plasma exposure (Cmax and AUCinf)” value ([1]; single 200 mg fed vs fasted) was “no apparent food effect”, the t1/2 ([1]; single 200 mg fed, healthy adults) was 33.38 ± 6.25 h and the AUCinf [1, 13] was 23260 (15) ng.hr/mL. The CL/F [1, 13] was 143.3 (15) mL/min, the Cmax [1, 13] was 630.2 (9) ng/mL and the Vz/F [1, 13] was 408.1 (16) L. For the same compound, the Tmax ([1]; single 200 mg fed, healthy adults, median (range)) was 6.00 (4.00–8.00) h, the Tmax ([1]; single 200 mg in a fed state) was 6 h and the t1/2 ([1]; single 400 mg fasted, healthy adults) was 34.70 ± 8.97 h. The AUCinf [1, 14] was 44980 (17) ng.hr/mL, the CL/F [1, 14] was 148.3 (17) mL/min and the Cmax [1, 14] was 1436.0 (10) ng/mL. For the same compound, the Vz/F [1, 14] was 433.0 (19) L, the Tmax ([1]; single 400 mg fasted, healthy adults, median (range)) was 3.02 (2.00–4.00) h and the t1/2 ([1]; single 540 mg fasted, healthy adults) was 35.85 ± 8.10 h. The AUCinf [1, 15] was 63420 (9) ng.hr/mL, the CL/F [1, 15] was 142.0 (9) mL/min and the Cmax [1, 15] was 1829.0 (19) ng/mL. The Vz/F [1, 15] was 431.1 (19) L, the Tmax ([1]; single 540 mg fasted, healthy adults, median (range)) was 3.01 (2.00–6.02) h and the “Hair color (pigmentation) change” value (pigmented C57BL/6J mice) was “not observed; also recorded: did not reveal pigmentation changes”. For the same compound, the “Maximum placebo-adjusted mean QTcF change from baseline” value ([2]; 275 mg QD for 14 days, 90% CI: 4.5, 21.1) was 12.8 ms, the “Maximum placebo-adjusted mean QTcF change from baseline” value ([2]; single dose 540 mg, 90% CI: 7.6, 22.2) was 14.9 ms and the CYP3A4/5 inhibition (CYP3A4/5) was “weak metabolism-dependent inhibitor”. For the same compound, the “ALT elevation, one subject” value ([3]; period 2, Day 7) was 2.12 ×ULN, the “AST elevation, one subject” value ([3]; period 2, Day 7) was 1.23 ×ULN and the “AST peak, one subject” value ([3]; period 2, Day 12) was 1.75 ×ULN. For the same compound, the “ALT peak, one subject” value ([3]; period 2, Day 13) was 3.33 ×ULN.
